Test results as given in ChEMBL document CHEMBL3813688, “Synthesis, antitumor activity and mechanism of action of novel 1,3-thiazole derivatives containing hydrazide-hydrazone and carboxamide moiety” (Bioorg Med Chem Lett, 2016).
Converted amounts (≈) assume the structure as drawn.

Assays:
HepG2 [1] = assay: Cytotoxicity against human HepG2 cells assessed as cell growth inhibition after 72 hrs by MTT assay; format: functional, cell-based; conditions: HepG2, 72 h
In short: (§1)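 MTT growth assay in human cancer lines (MCF-7, HepG2, BGC-823, HeLa, A549), 72 h after treatment; 5-fluorouracil as reference. IC50 (μg/mL) taken as concentration giving 50% growth inhibition versus untreated control.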

MCF7 [2] = assay: Cytotoxicity against human MCF7 cells assessed as cell growth inhibition after 72 hrs by MTT assay; format: functional, cell-based; conditions: MCF7, 72 h; in short: as §1
HeLa [3] = assay: Cytotoxicity against human HeLa cells assessed as cell growth inhibition after 72 hrs by MTT assay; format: functional, cell-based; in short: as §1
A549 [4] = assay: Cytotoxicity against human A549 cells assessed as cell growth inhibition after 72 hrs by MTT assay; format: functional, cell-based; conditions: A549, 72 h; in short: as §1
[5] = Cytotoxicity against human BCG823 cells assessed as cell growth inhibition after 72 hrs by MTT assay; format: functional, cell-based; conditions: BCG823, 72 h; in short: as §1
HepG2 [6] = assay: Cytotoxicity against human HepG2 cells assessed as cell growth inhibition at 20 ug/ml after 72 hrs by MTT assay; format: functional; conditions: HepG2, 72 h, read-out: GI
[7] = tested on: MCF-7, HepG2, BGC-823, HeLa, A549 cancer cell lines (Homo sapiens); assay: Cytotoxicity against human MCF-7, HepG2, BGC-823, HeLa and A549 cells assessed as cell growth inhibition at 20 ug/ml after 72 hrs by MTT assay; conditions: read-out: GI
MCF7 [8] = assay: Cytotoxicity against human MCF7 cells assessed as cell growth inhibition at 20 ug/ml after 72 hrs by MTT assay; format: functional; conditions: MCF7, 72 h, read-out: GI
[9] = Cytotoxicity against human BCG823 cells assessed as cell growth inhibition at 20 ug/ml after 72 hrs by MTT assay; format: functional; conditions: BCG823, 72 h, read-out: GI
A549 [10] = assay: Cytotoxicity against human A549 cells assessed as cell growth inhibition at 20 ug/ml after 72 hrs by MTT assay; format: functional; conditions: A549, 72 h, read-out: GI
HeLa [11] = assay: Cytotoxicity against human HeLa cells assessed as cell growth inhibition at 20 ug/ml after 72 hrs by MTT assay; format: functional; conditions: read-out: GI

## Cc1nc(N(C)C(=O)NC(=O)c2c(F)cccc2F)sc1C(=O)N/N=C/c1ccc(Cl)cc1Cl
HepG2 [1]
  IC50: 70 µg/mL (≈ 133 µM)

## COc1ccc(/C=N/NC(=O)c2sc(N(C)C(=O)NC(=O)c3c(F)cccc3F)nc2C)cc1
HepG2 [1]
  IC50: 22.7 µg/mL (≈ 46.5 µM)

## CN(C(=O)NC(=O)c1ccc(Cl)cc1Cl)c1nc(C(F)(F)F)c(C(=O)N/N=C/c2cc(C(F)(F)F)cc(C(F)(F)F)c2)s1
MCF7 [2]
  IC50: > 100 µg/mL
HepG2 [1]
  IC50: > 100 µg/mL
HeLa [3]
  IC50: > 100 µg/mL
A549 [4]
  IC50: > 100 µg/mL
[5]
  IC50: > 100 µg/mL

## Cc1nc(N(C)C(=O)NC(=O)c2c(F)cccc2F)sc1C(=O)N/N=C/c1ccc(F)cc1
HepG2 [1]
  IC50: > 100 µg/mL

## Cc1nc(N(C)C(=O)NC(=O)c2c(F)cccc2F)sc1C(=O)N/N=C/c1ccccc1Cl
HepG2 [1]
  IC50: > 100 µg/mL

## CCOC(=O)c1sc(NC)nc1C
HepG2 [6]
  inhibition of growth at 20 µg/mL: < 10%
[7]
  inhibition at 72 h, 20 ug/ml: < 10%
MCF7 [8]
  inhibition of growth at 20 µg/mL: < 10%
[9]
  inhibition of growth at 20 µg/mL: < 10%
A549 [10]
  inhibition of growth at 20 µg/mL: < 10%
HeLa [11]
  inhibition of growth at 20 µg/mL: < 10%

## CN(C(=O)NC(=O)c1c(F)cccc1F)c1nc(C(F)(F)F)c(C(=O)N/N=C/c2cc(C(F)(F)F)cc(C(F)(F)F)c2)s1
MCF7 [2]
  IC50: 6.85 µg/mL (≈ 10.6 µM)
HepG2 [1]
  IC50: 6.28 µg/mL (≈ 9.7 µM)
HeLa [3]
  IC50: 5.62 µg/mL (≈ 8.68 µM)
A549 [4]
  IC50: 17.3 µg/mL (≈ 26.7 µM)
[5]
  IC50: 5.28 µg/mL (≈ 8.16 µM)

## CN(C(=O)NC(=O)c1cccc([N+](=O)[O-])c1)c1nc(C(F)(F)F)c(C(=O)N/N=C/c2ccccc2C(F)(F)F)s1
MCF7 [2]
  IC50: 4.73 µg/mL (≈ 8.04 µM)
HepG2 [1]
  IC50: 4.8 µg/mL (≈ 8.16 µM)
HeLa [3]
  IC50: 4.15 µg/mL (≈ 7.05 µM)
A549 [4]
  IC50: 5.45 µg/mL (≈ 9.26 µM)
[5]
  IC50: 3.97 µg/mL (≈ 6.75 µM)

## CN(C(=O)NC(=O)c1ccccc1F)c1nc(C(F)(F)F)c(C(=O)N/N=C/c2ccc(C(F)(F)F)cc2)s1
MCF7 [2]
  IC50: 4.98 µg/mL (≈ 8.87 µM)
HepG2 [1]
  IC50: 4.56 µg/mL (≈ 8.12 µM)
HeLa [3]
  IC50: 3.97 µg/mL (≈ 7.07 µM)
A549 [4]
  IC50: 5.68 µg/mL (≈ 10.1 µM)
[5]
  IC50: 3.87 µg/mL (≈ 6.89 µM)

## CN(C(=O)NC(=O)c1ccccc1[N+](=O)[O-])c1nc(C(F)(F)F)c(C(=O)N/N=C/c2ccc([N+](=O)[O-])cc2)s1
MCF7 [2]
  IC50: 21.2 µg/mL (≈ 37.5 µM)
HepG2 [1]
  IC50: 25.2 µg/mL (≈ 44.6 µM)
HeLa [3]
  IC50: 18.4 µg/mL (≈ 32.6 µM)
A549 [4]
  IC50: 17.6 µg/mL (≈ 31.2 µM)
[5]
  IC50: 15.7 µg/mL (≈ 27.7 µM)

## CN(C(=O)NC(=O)c1ccc(C(F)(F)F)cc1)c1nc(C(F)(F)F)c(C(=O)N/N=C/c2cc(C(F)(F)F)cc(C(F)(F)F)c2)s1
MCF7 [2]
  IC50: 7.37 µg/mL (≈ 10.8 µM)
HepG2 [1]
  IC50: 8.35 µg/mL (≈ 12.3 µM)
HeLa [3]
  IC50: 5.78 µg/mL (≈ 8.51 µM)
A549 [4]
  IC50: 5.9 µg/mL (≈ 8.68 µM)
[5]
  IC50: 1.77 µg/mL (≈ 2.61 µM)

## Cc1nc(N(C)C(=O)NC(=O)c2ccc(Cl)cc2Cl)sc1C(=O)N/N=C/c1ccc(C(F)(F)F)cc1
MCF7 [2]
  IC50: 24.5 µg/mL (≈ 43.9 µM)
HepG2 [1]
  IC50: > 100 µg/mL
HeLa [3]
  IC50: 20.3 µg/mL (≈ 36.4 µM)
A549 [4]
  IC50: 30.2 µg/mL (≈ 54.1 µM)
[5]
  IC50: 38 µg/mL (≈ 68 µM)

## Cc1nc(N(C)C(=O)NC(=O)c2c(F)cccc2F)sc1C(=O)N/N=C/c1ccc(Cl)cc1
HepG2 [1]
  IC50: > 100 µg/mL

## CN(C(=O)NC(=O)c1ccccc1F)c1nc(C(F)(F)F)c(C(=O)N/N=C/c2ccccc2C(F)(F)F)s1
MCF7 [2]
  IC50: 12.2 µg/mL (≈ 21.8 µM)
HepG2 [1]
  IC50: 5.39 µg/mL (≈ 9.6 µM)
HeLa [3]
  IC50: 10.1 µg/mL (≈ 18 µM)
A549 [4]
  IC50: 6.32 µg/mL (≈ 11.3 µM)
[5]
  IC50: 4.67 µg/mL (≈ 8.32 µM)

## CN(C(=O)NC(=O)c1cccc(C(F)(F)F)c1)c1nc(C(F)(F)F)c(C(=O)N/N=C/c2ccccc2C(F)(F)F)s1
MCF7 [2]
  IC50: 7.69 µg/mL (≈ 12.6 µM)
HepG2 [1]
  IC50: 10.4 µg/mL (≈ 17 µM)
HeLa [3]
  IC50: 7.37 µg/mL (≈ 12.1 µM)
A549 [4]
  IC50: 12.1 µg/mL (≈ 19.8 µM)
[5]
  IC50: 7.29 µg/mL (≈ 11.9 µM)

## CN(C(=O)NC(=O)c1ccccc1F)c1nc(C(F)(F)F)c(C(=O)N/N=C/c2cc(C(F)(F)F)cc(C(F)(F)F)c2)s1
MCF7 [2]
  IC50: 6.16 µg/mL (≈ 9.79 µM)
HepG2 [1]
  IC50: 4.47 µg/mL (≈ 7.1 µM)
HeLa [3]
  IC50: 4.98 µg/mL (≈ 7.91 µM)
A549 [4]
  IC50: 5.43 µg/mL (≈ 8.63 µM)
[5]
  IC50: 4.23 µg/mL (≈ 6.72 µM)

## CN(C(=O)NC(=O)c1ccc(Cl)cc1Cl)c1nc(C(F)(F)F)c(C(=O)N/N=C/c2ccc(C(F)(F)F)cc2)s1
MCF7 [2]
  IC50: 8.42 µg/mL (≈ 13.8 µM)
HepG2 [1]
  IC50: 12.4 µg/mL (≈ 20.3 µM)
HeLa [3]
  IC50: 7.99 µg/mL (≈ 13 µM)
A549 [4]
  IC50: 9.4 µg/mL (≈ 15.4 µM)
[5]
  IC50: 3.08 µg/mL (≈ 5.03 µM)

## CCOC(=O)c1sc(NC)nc1C(F)(F)F
HepG2 [6]
  inhibition of growth at 20 µg/mL: < 10%
[7]
  inhibition at 72 h, 20 ug/ml: < 10%
MCF7 [8]
  inhibition of growth at 20 µg/mL: < 10%
[9]
  inhibition of growth at 20 µg/mL: < 10%
A549 [10]
  inhibition of growth at 20 µg/mL: < 10%
HeLa [11]
  inhibition of growth at 20 µg/mL: < 10%

## CN(C(=O)NC(=O)c1c(F)cccc1F)c1nc(C(F)(F)F)c(C(=O)N/N=C/c2ccccc2C(F)(F)F)s1
MCF7 [2]
  IC50: 20.4 µg/mL (≈ 35.3 µM)
HepG2 [1]
  IC50: 26.1 µg/mL (≈ 45 µM)
HeLa [3]
  IC50: 19.6 µg/mL (≈ 33.8 µM)
A549 [4]
  IC50: 17.9 µg/mL (≈ 30.9 µM)
[5]
  IC50: 16.9 µg/mL (≈ 29.3 µM)

## Cc1nc(N(C)C(=O)NC(=O)c2c(F)cccc2F)sc1C(=O)N/N=C/c1cc(C(F)(F)F)cc(C(F)(F)F)c1
MCF7 [2]
  IC50: 11.6 µg/mL (≈ 19.6 µM)
HepG2 [1]
  IC50: 11.4 µg/mL (≈ 19.1 µM)
HeLa [3]
  IC50: 12.2 µg/mL (≈ 20.6 µM)
A549 [4]
  IC50: 13 µg/mL (≈ 21.9 µM)
[5]
  IC50: 14.1 µg/mL (≈ 23.7 µM)
